# Calls of active or inactive are those of the source. No cut-off for these calls is given here.
# Legend:
# [1] = target: Voltage-gated inwardly rectifying potassium channel KCNH2 (Homo sapiens, UniProt Q12809); assay: Activity at human ERG by patch clamp technique
# Method in brief: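 hERG current measured by manual patch clamp.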
# [2] = system: Mus musculus; assay: In vivo inhibition of mTORC1-mediated phosphorylation of pS6 at (serine 240/244) in human PC3 cells xenografted into athymic nude mouse at 100 mg/kg, po after 32 hrs by Western blotting analysis relative to control; type: functional; details: PC-3, 32 h
# Method in brief: (§1)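 PC-3 cells grown in DMEM with 20% FBS were implanted subcutaneously at 3 × 10^6 cells in ice-cold HBSS into the hindflank of 5−8 week old male nude mice. At tumor size 200−500 mg, mice received a single oral dose of 100 mg/kg. Plasma and tumors were collected at 1, 4, 8, 16, 24 and 32 h. Tumor lysates from each group (n = 5) were pooled. Phospho-proteins were quantified by Western blot and normalized to α-tubulin.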
# [3] = Clearance in athymic nude mouse at 10 mg/kg, iv; type: ADME, organism-based; set-up: dose 10 mg/kg, route intravenous; details: in vivo
# Method in brief: (§2)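 Single-dose PK: female athymic nude mice (10 mg/kg), female CD rats and male beagle dogs (3 mg/kg), male cynomolgus monkeys (3 mg/kg), given iv and by oral gavage. Solution in EPW (5% ethanol/45% PEG400/water), with 1:2 HCl (m/m) for mouse, rat and dog and 1:1.5 HCl (m/m) for monkey. Plasma levels followed over 24 h.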
# [4] = system: Mus musculus; assay: In vivo inhibition of mTORC1-mediated phosphorylation of p70S6K at […] in human PC3 cells xenografted into athymic nude mouse at 100 mg/kg, po after 4 hrs by Western blotting analysis relative to control; type: functional; details: PC-3, 4 h; method in brief: as §1
# [5] = target: ALK tyrosine kinase receptor (Homo sapiens, UniProt Q9UM73); assay: Inhibition of ALK (unknown origin)
# [6] = system: Mus musculus; assay: In vivo inhibition of mTORC1-mediated phosphorylation of 4EBP1 at ([…]) in human MCF7 cells xenografted into athymic nude mouse at 100 mg/kg, po after 1 hr by Western blotting analysis relative to control; type: functional; details: MCF7, 1 h
# [7] = target: DNA-dependent protein kinase catalytic subunit (Homo sapiens, UniProt P78527); assay: Inhibition of DNA-PK (unknown origin)
# [8] = Tmax in CD rat at 3 mg/kg, po; type: ADME, organism-based; set-up: dose 3 mg/kg, route oral; details: in vivo
# [9] = system: Plasma; assay: Plasma concentration in athymic mouse plasma xenografted with human PC3 cells at 100 mg/kg, po after 24 hrs; type: ADME, organism-based, PC-3; set-up: dose 100 mg/kg, route oral; details: in vivo, BLD = below limit of detection
# [10] = system: Mus musculus; assay: In vivo inhibition of mTORC1-mediated phosphorylation of 4EBP1 at ([…]) in human PC3 cells xenografted into athymic nude mouse at 100 mg/kg, po after 24 hrs by Western blotting analysis relative to control; type: functional; details: PC-3, 24 h; method in brief: as §1
# [11] = Volume of distribution at steady state in athymic nude mouse at 10 mg/kg, iv; type: ADME, organism-based; set-up: dose 10 mg/kg, route intravenous; details: in vivo, read-out: Vdss
# [12] = Half life in CD rat at 3 mg/kg, iv; type: ADME, organism-based; set-up: dose 3 mg/kg, route intravenous; details: in vivo; method in brief: as §2
# [13] = Plasma concentration in athymic mouse plasma xenografted with human MCF7 cells at 100 mg/kg, po after 4 hrs; type: ADME, organism-based; set-up: dose 100 mg/kg, route oral
# Method in brief: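 MCF-7 cells (5 × 10^6 in 50% cold HBSS/50% growth-factor-reduced Matrigel) implanted subcutaneously in the hindflank of 5−8-week-old female nude mice. When tumors reached 40−150 mg, mice received a single oral dose. Plasma exposure was measured after dosing, and scheduled takedown was at 4 h.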
# [14] = system: Mus musculus; assay: In vivo inhibition of mTORC1-mediated phosphorylation of p70S6K at […] in human MCF7 cells xenografted into athymic nude mouse at 100 mg/kg, po after 32 hrs by Western blotting analysis relative to control; type: functional; details: MCF7, 32 h
# Method in brief: (§3)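 MCF-7 cells (DMEM, 10% FBS) were implanted subcutaneously at 5 × 10^6 cells in 50% cold HBSS/50% growth-factor-reduced matrigel into the hindflank of 5−8 week old female nude mice. At tumor size 40−150 mg, mice received a single oral dose of 100 mg/kg. Tumor lysates were pooled per group. Phospho-AKT (S473, T308), p70S6K (T389), S6 (S240/244) and 4E-BP1 (T37/46) were measured by Western blot normalized to α-tubulin.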
# [15] = system: Mus musculus; assay: In vivo inhibition of mTORC1-mediated phosphorylation of p70S6K at […] in human MCF7 cells xenografted into athymic nude mouse at 100 mg/kg, po after 1 hr by Western blotting analysis relative to control; type: functional; details: MCF7, 1 h; method in brief: as §3
# [16] = Plasma concentration in mouse at 100 mg/kg, po after 4 hrs; type: ADME, organism-based; set-up: dose 100 mg/kg, route oral
# [17] = target: Receptor-type tyrosine-protein kinase FLT3 (Homo sapiens, UniProt P36888); assay: Inhibition of FLT3 (unknown origin)
# [18] = system: Mus musculus; assay: In vivo inhibition of mTORC2-mediated phosphorylation of AKT at […] in human PC3 cells xenografted into athymic nude mouse at 100 mg/kg, po after 32 hrs by Western blotting analysis relative to control; type: functional; details: PC-3, 32 h
# Method in brief: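 Human PC-3 cells were implanted subcutaneously into the hindflank of male nude mice aged 5−8 weeks, at 3 × 10^6 cells (passages 10−14, >95% viability) in ice-cold HBSS. At a tumor size of 200−500 mg, mice got one oral 100 mg/kg dose. Tumors were taken at 1, 4, 8, 16, 24 and 32 h. Lysates (n = 5 per group) were pooled, and phospho-AKT (T308) was read by Western blot, normalized to α-tubulin.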
# [19] = target: Serine/threonine-protein kinase mTOR (Rattus norvegicus) (UniProt P42346); assay: Reversible inhibition of mTOR (unknown origin) assessed as enzyme recovery measured after dilution in presence of ATP relative to untreated control; details: Homo sapiens
# [20] = Metabolic stability in mouse liver microsomes after 30 mins; type: ADME, Microsome; details: read-out: Stability
# [21] = Drug uptake in tumor of athymic mouse xenografted with human PC3 cells at 100 mg/kg, po after 16hrs; type: ADME, organism-based, Neoplasm, PC-3; set-up: dose 100 mg/kg, route oral; details: read-out: Drug uptake
# Method in brief: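 PC-3 cells (3 × 10⁶, passages 10–14, in ice-cold HBSS) were implanted sc in 5–8 week old male nude mice. Tumors of 200–500 mg received a single oral 100 mg/kg dose. Plasma and tumor were collected at 1, 4, 8, 16, 24 and 32 h and homogenized in buffer. Lysates were pooled per group (n = 5), and phospho-proteins were measured by Western blot normalized to α-tubulin.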
# [22] = Plasma protein binding in monkey at 5 uM; type: ADME, cell-free, Macaca mulatta; details: rhesus monkey, read-out: PPB (converted)
# [23] = Drug uptake in tumor of athymic mouse xenografted with human MCF7 cells at 100 mg/kg, po after 1 hr; type: ADME, organism-based, Neoplasm; set-up: dose 100 mg/kg, route oral; details: read-out: Drug uptake
# [24] = AUC (0 to infinity) in athymic nude mouse at 10 mg/kg, po; type: ADME, organism-based; set-up: dose 10 mg/kg, route oral, time infinity; details: plasma; method in brief: as §2
# [25] = system: MCF7; assay: Antitumor activity against human MCF7 cells xenografted in athymic nude mouse at 100 mg/kg, po qd for 14 days relative to control; type: functional
# Method in brief: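 Female athymic nude (NCr) mice, 5–8 weeks old, bearing subcutaneous MCF-7 tumors staged at 100–200 mg. Compound given orally qd for 14 days at 50 or 100 mg/kg as a solution/fine suspension in water with a 1:1 molar ratio of 1 N HCl. Caliper tumor mass = length × width²/2, measured twice weekly; body mass recorded daily.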
# Chain of DNA-dependent protein kinase catalytic subunit (P78527 whole entry): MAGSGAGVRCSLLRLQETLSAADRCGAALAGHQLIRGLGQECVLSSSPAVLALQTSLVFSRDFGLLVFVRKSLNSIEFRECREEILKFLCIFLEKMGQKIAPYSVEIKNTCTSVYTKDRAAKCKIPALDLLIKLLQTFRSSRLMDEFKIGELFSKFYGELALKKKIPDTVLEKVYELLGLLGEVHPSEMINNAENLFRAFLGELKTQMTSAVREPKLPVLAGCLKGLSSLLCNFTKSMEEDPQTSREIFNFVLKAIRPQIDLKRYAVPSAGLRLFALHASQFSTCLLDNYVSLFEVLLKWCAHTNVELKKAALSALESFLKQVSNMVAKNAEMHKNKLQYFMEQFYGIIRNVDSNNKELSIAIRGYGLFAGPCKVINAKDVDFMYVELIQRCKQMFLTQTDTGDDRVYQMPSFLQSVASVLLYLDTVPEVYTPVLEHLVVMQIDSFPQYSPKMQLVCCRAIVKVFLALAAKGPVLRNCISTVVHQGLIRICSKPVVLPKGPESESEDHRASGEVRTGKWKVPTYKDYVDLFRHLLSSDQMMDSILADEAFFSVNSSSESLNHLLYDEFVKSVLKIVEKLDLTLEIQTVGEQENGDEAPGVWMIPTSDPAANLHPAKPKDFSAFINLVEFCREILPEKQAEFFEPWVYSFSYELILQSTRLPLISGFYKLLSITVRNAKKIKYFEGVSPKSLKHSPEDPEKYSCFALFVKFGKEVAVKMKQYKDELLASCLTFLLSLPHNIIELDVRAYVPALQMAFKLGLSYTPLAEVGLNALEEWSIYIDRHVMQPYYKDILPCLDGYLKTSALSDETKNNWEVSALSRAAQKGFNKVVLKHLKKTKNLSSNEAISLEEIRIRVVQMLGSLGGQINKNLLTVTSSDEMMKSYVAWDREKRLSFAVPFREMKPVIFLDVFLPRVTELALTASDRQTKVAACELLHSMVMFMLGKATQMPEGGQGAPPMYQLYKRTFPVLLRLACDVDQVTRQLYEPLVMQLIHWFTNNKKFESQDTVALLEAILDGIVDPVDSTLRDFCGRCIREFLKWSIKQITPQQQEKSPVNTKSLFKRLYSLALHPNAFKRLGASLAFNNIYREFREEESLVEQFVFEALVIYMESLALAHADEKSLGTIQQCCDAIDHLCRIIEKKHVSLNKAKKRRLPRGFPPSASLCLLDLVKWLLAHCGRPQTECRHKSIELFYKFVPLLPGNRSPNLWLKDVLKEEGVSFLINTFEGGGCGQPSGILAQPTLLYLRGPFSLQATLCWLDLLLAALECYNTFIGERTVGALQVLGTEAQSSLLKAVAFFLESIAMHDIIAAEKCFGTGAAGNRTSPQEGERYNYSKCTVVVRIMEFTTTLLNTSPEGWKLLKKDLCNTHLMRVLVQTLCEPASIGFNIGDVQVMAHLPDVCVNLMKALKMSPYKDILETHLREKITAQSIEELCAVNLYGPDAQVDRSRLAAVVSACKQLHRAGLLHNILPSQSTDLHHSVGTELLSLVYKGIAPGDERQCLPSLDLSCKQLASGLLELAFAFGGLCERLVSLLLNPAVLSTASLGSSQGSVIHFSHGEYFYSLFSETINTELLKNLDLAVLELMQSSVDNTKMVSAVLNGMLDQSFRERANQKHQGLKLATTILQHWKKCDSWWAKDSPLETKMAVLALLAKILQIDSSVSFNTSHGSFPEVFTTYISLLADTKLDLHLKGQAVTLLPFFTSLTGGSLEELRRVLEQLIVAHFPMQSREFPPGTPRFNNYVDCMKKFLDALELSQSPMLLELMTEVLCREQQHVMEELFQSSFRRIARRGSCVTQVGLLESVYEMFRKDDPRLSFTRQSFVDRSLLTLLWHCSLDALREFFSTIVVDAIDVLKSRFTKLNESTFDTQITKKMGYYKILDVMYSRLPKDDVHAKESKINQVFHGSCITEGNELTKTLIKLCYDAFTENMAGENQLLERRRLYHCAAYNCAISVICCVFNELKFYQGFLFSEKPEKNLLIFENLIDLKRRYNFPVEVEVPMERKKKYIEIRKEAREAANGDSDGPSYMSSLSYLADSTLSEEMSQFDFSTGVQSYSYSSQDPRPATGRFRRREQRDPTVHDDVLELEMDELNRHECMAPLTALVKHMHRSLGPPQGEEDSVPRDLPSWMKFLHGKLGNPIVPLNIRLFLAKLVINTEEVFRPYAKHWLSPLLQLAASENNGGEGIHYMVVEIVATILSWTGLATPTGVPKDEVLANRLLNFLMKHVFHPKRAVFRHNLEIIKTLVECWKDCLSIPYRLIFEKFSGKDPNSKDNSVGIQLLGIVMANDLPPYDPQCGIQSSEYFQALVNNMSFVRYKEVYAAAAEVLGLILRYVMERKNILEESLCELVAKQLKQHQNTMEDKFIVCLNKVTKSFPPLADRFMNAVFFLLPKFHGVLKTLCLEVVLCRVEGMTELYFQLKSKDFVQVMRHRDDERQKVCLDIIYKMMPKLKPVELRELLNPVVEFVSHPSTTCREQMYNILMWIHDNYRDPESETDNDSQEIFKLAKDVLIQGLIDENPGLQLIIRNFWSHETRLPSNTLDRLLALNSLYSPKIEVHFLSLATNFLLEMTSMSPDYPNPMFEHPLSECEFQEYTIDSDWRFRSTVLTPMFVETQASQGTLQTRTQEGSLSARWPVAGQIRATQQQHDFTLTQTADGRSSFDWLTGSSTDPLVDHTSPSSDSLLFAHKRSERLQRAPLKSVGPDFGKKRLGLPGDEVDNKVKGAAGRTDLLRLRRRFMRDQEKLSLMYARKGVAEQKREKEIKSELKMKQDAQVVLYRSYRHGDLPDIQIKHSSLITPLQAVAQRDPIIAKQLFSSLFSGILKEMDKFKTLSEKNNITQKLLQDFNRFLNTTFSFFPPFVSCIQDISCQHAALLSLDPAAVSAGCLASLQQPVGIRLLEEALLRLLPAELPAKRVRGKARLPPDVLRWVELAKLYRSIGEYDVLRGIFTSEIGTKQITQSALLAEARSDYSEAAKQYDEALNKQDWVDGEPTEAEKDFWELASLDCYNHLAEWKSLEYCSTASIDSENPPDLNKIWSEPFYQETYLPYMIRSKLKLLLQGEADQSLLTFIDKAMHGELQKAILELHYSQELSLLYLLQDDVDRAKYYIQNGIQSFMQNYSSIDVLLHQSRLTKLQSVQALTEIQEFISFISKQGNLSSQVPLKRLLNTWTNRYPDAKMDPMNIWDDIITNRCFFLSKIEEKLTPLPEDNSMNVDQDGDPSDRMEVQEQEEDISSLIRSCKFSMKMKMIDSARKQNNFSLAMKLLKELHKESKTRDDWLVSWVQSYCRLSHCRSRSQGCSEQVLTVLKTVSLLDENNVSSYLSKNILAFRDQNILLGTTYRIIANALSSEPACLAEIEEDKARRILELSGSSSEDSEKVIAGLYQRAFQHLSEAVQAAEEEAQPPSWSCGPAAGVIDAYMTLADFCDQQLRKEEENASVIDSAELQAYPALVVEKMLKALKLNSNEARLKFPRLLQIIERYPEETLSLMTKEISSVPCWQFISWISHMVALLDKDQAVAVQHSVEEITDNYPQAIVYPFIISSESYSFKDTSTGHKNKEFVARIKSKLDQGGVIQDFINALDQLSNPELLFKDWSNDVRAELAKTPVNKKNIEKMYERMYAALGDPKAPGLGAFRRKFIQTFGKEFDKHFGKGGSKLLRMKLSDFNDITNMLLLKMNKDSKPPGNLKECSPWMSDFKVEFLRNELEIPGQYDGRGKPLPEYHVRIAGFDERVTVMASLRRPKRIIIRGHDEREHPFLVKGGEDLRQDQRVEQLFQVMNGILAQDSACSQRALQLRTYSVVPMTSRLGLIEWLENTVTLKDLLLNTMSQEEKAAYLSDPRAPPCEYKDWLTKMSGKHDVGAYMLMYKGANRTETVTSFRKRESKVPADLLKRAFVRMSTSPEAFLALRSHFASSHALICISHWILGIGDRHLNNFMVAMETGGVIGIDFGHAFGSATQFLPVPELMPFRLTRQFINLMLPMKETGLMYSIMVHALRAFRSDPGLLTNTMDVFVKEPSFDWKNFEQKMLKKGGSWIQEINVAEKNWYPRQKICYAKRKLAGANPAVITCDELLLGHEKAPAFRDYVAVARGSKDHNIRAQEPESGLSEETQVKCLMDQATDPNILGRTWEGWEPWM
# Chain of Receptor-type tyrosine-protein kinase FLT3 (P36888 whole entry): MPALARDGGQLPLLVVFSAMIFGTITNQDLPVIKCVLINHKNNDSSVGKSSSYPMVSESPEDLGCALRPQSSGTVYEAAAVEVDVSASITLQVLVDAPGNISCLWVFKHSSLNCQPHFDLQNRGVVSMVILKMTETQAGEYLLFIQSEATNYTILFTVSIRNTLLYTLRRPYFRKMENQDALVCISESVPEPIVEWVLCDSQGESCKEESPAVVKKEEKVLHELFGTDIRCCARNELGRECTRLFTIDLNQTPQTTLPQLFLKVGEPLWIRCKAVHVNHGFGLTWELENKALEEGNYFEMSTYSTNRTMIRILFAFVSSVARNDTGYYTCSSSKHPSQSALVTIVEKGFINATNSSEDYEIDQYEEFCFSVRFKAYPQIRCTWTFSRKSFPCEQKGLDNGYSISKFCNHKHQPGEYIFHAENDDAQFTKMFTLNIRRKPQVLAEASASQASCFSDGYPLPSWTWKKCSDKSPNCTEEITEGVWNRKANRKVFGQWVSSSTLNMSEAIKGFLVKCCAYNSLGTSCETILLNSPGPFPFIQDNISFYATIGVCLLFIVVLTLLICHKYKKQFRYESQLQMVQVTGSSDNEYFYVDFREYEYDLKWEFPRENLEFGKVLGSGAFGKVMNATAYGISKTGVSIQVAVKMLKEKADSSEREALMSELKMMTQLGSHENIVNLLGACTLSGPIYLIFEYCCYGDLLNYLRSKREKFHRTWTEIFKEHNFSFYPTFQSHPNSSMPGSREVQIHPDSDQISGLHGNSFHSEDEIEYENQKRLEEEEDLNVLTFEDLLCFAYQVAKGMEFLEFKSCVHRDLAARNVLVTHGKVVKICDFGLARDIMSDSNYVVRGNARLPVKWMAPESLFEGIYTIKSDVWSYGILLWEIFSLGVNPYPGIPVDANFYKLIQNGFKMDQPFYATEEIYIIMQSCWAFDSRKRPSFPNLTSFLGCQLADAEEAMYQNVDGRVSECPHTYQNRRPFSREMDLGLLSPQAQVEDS
structure (smiles),measurement,setting,value
Cc1c(C(=O)N2CCOc3ccc(-c4ccc(N)nc4)cc3C2)ccc(S(C)(=O)=O)c1F,Activity,[1],15.9 µM
same,inhibition in vivo at 100 mg/kg,[2],-20%
same,clearance,[3],45.8 mL/min/kg
same,inhibition in vivo at 100 mg/kg,[4],95%
same,IC50,[5],> 3.5 µM
same,inhibition in vivo at 100 mg/kg,[6],94%
same,IC50,[7],8.83 µM
same,Tmax,[8],30 min
same,Cp,[9],BLD
same,inhibition in vivo at 100 mg/kg,[10],19%
same,Vd,[11],1.96 L/kg
same,half-life,[12],27 min
same,concentration at 4 h,[13],30.1 µM
same,inhibition in vivo at 100 mg/kg,[14],2%
same,inhibition in vivo at 100 mg/kg,[15],85%
same,concentration at 4 h,[16],17.8 µM
same,IC50,[17],> 3.5 µM
same,inhibition in vivo at 100 mg/kg,[18],-3%
same,inhibition,[19],inactive
same,remaining at 0.5 h,[20],78%
same,concentration at 16 h,[21],7.34 µM
same,fraction unbound at 5 µM,[22],0.1
same,concentration at 1 h,[23],36.1 µM
same,AUC(0-inf),[24],2.51 µM·h
same,Activity,[25],40%

# — ChEMBL document CHEMBL2331117 (J Med Chem, 2013)
